# Columns and labels:
# [1] = Selectivity ratio of alpha1 beta-3 gamma2 GABA A / BzR and alpha5 beta-3 gamma2 GABA A / BzR
# [2] = molecular target: T1, GABA-A receptor; alpha-3/beta-3/gamma-2 (Homo sapiens, UniProt P18507+P28472+P34903); test: Binding affinity for human recombinant gamma-aminobutyric-acid (GABA) A receptor alpha-3-beta-3-gamma-2; format: protein-complex assay
# T1 sequence (P18507 whole entry): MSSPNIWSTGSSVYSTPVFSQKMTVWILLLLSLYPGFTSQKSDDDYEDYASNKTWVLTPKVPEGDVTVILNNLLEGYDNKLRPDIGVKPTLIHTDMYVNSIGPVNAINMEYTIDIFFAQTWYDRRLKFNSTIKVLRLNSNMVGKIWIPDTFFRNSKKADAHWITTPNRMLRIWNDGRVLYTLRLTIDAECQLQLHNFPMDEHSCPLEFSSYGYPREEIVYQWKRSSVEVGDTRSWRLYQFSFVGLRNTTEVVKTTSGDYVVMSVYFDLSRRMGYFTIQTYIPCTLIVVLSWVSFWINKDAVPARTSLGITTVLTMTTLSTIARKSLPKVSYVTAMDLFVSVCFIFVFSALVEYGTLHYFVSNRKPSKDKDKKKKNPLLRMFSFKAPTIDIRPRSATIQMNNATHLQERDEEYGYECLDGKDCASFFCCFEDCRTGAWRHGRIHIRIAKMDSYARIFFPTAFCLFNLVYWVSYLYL
# T1 sequence (P28472 whole entry): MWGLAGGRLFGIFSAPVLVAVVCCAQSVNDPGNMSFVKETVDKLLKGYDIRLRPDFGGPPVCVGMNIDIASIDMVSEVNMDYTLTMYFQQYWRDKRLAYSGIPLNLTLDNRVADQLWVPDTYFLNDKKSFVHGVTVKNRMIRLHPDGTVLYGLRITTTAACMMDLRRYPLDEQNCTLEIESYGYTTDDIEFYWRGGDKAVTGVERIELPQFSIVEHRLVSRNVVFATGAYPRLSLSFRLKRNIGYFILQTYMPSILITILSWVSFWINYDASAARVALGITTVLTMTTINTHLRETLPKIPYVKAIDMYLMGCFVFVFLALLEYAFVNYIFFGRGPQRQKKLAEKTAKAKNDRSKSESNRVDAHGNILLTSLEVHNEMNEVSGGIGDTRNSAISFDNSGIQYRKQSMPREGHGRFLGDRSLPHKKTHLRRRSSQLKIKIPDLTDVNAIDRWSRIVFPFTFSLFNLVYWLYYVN
# T1 sequence (P34903 whole entry): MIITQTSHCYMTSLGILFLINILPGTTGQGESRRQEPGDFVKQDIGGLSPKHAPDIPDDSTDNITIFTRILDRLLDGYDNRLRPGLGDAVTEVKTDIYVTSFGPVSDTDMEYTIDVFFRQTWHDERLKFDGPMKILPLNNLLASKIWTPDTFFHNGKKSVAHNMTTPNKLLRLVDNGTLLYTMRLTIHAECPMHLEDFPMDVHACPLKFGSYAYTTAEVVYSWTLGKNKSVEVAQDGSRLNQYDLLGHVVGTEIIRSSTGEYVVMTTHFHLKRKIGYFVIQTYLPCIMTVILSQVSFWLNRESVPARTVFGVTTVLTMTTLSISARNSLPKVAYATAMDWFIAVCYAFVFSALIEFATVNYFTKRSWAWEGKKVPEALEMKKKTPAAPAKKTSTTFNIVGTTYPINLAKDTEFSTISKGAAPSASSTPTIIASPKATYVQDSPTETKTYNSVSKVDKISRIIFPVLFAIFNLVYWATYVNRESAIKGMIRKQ
# [3] = molecular target: T2, GABA-A receptor; alpha-5/beta-3/gamma-2 (Homo sapiens, UniProt P18507+P28472+P31644); test: Binding affinity for human recombinant gamma-aminobutyric-acid (GABA) A receptor alpha-5-beta-3-gamma-2; format: protein-complex assay
# T2 sequence (P18507 whole entry): T1 sequence (P18507 whole entry)
# T2 sequence (P28472 whole entry): T1 sequence (P28472 whole entry)
# T2 sequence (P31644 whole entry): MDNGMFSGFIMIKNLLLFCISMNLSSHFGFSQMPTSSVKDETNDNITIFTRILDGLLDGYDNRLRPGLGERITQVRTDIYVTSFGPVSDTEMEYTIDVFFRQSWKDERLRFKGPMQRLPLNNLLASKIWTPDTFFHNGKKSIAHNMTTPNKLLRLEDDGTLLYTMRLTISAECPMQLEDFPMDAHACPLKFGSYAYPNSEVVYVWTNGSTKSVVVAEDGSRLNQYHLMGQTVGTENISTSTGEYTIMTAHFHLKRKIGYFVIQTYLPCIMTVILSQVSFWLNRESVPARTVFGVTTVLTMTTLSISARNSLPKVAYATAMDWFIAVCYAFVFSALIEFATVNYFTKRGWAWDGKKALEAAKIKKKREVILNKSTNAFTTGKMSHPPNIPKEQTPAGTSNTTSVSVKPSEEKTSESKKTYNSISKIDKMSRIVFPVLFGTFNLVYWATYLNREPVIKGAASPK
# [4] = molecular target: T3, GABA-A receptor; alpha-1/beta-3/gamma-2 (Homo sapiens, UniProt P14867+P18507+P28472); test: Binding affinity for human recombinant gamma-aminobutyric-acid (GABA) A receptor alpha-1-beta-3-gamma-2; format: protein-complex assay
# T3 sequence (P14867 whole entry): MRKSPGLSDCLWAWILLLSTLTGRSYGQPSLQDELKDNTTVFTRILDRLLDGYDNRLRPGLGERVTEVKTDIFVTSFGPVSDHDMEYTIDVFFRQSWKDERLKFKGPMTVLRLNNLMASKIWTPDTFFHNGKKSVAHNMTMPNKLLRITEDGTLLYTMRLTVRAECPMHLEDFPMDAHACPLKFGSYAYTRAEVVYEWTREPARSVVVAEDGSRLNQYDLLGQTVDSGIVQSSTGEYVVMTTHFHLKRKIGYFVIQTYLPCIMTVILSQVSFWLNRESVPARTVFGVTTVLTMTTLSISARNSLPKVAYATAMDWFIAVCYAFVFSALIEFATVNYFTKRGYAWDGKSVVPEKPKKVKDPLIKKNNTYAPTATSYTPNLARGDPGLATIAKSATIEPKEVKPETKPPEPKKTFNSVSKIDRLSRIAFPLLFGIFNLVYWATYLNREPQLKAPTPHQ
# T3 sequence (P18507 whole entry): T1 sequence (P18507 whole entry)
# T3 sequence (P28472 whole entry): T1 sequence (P28472 whole entry)
# [5] = molecular target: GABA-A receptor; alpha-6/beta-3/gamma-2 (Homo sapiens, UniProt P18507+P28472+Q16445); test: Binding affinity for human recombinant gamma-aminobutyric-acid (GABA) A receptor alpha-6-beta-3-gamma-2; format: protein-complex assay
# GABA-A receptor; alpha-6/beta-3/gamma-2, sequence (Q16445 whole entry, one chain of several): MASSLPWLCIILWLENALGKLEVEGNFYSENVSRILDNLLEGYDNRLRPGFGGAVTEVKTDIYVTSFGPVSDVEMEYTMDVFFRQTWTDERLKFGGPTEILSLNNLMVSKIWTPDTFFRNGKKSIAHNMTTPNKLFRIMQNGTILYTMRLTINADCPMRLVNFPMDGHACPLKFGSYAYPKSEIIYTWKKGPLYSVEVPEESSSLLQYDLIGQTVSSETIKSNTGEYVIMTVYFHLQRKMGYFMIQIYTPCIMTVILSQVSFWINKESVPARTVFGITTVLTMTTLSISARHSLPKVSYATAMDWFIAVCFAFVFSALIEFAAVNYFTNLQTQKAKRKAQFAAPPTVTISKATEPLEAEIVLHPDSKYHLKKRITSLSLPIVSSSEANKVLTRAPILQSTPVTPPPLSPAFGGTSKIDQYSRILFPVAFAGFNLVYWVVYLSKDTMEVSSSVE
# Procedure, shortened: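 Ltk⁻ cells expressing human α6β3γ2 were harvested by scraping into PBS, centrifuged at 3000g and resuspended in 10 mM KH₂PO₄/100 mM KCl (pH 7.4). Incubation was 1 h at 4 °C with filter harvest and scintillation counting.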
SMILES,Ratio [1],also measured
CN1Cc2c(C(=O)OC(C)(C)C)ncn2-c2ccc(C#C[Si](C)(C)C)cc2C1=O,75.5,–
CN1Cc2c(C(=O)OC(C)(C)C)ncn2-c2ccc(I)cc2C1=O,25.5,–
CCOC(=O)c1ncn2c1CN(C)C(=O)c1cc(OCC)ccc1-2,12.4,–
CN1Cc2c(C(=O)OC(C)(C)C)ncn2-c2ccc(N=C=S)cc2C1=O,6.8,–
CN1Cc2c(C(=O)OC(C)(C)C)ncn2-c2ccc(Cl)cc2C1=O,26.6,–
CN1Cc2c(C(=O)OC(C)(C)C)ncn2-c2ccc(O)cc2C1=O,10.7,–
CCc1ncn2c1CN(C)C(=O)c1cc(Cl)ccc1-2,2.2,–
COCc1ncn2c1CN(C)C(=O)c1cc(Cl)ccc1-2,> 7.7,–
CC(=O)c1ncn2c1CN(C)C(=O)c1cc(Cl)ccc1-2,6.7,–
CCOC(=O)c1ncn2c1CN(C)C(=O)c1cc(CC)ccc1-2,13.6,–
CN1Cc2c(C(=O)OC(C)(C)C)ncn2-c2ccc(N3CCCC3)cc2C1=O,0.63,–
CCOC(=O)c1ncn2c1[C@@H]1CCN1C(=O)c1cc(C#C[Si](C)(C)C)ccc1-2,32,–
C#Cc1ccc2c(c1)C(=O)N1CC[C@H]1c1c(-c3nc(CC)no3)ncn1-2,17,–
C=Cc1ccc2c(c1)C(=O)N(C)Cc1c(C(=O)OCC)ncn1-2,20.8,–
CCc1ccc2c(c1)C(=O)N(C)Cc1c(C(=O)OC(C)(C)C)ncn1-2,8.6,–
CCOc1cc2c(cn1)[nH]c1ccccc12,–,Ki [2]: 28.2 nM; Ki [3]: 826 nM
CCOC(=O)c1ncn2c1CN(C)C(=O)c1cc(Cl)ccc1-2,8,–
CCOC(=O)c1ncn2c1CN(C)C(=O)c1cc(C#N)ccc1-2,1.7,–
CCOC(=O)c1ncn2c1[C@@H]1CCCN1C(=O)c1ccccc1-2,4.6,Ki [2]: 7.1 nM; Ki [4]: 7.3 nM; Ki [3]: 1.6 nM; Ki [5]: > 300 nM

SMILES,Ratio [1],also measured
C#Cc1ccc2c(c1)C(=O)N1CCC[C@H]1c1c(C(=O)OCC)ncn1-2,45,–
CCOC(=O)c1ncn2c1CN(C)C(=O)c1cc(Br)ccc1-2,3.7,–
CCOC(=O)c1ncn2c1[C@@H]1CCN1C(=O)c1cc(Br)ccc1-2,56,–
CN1Cc2c(C(=O)OC(C)(C)C)ncn2-c2ccc(C#CC[Si](C)(C)C)cc2C1=O,12,–
COc1ccc(-n2nc3c4ccc(OC)cc4[nH]cc-3c2=O)cc1,–,Ki [2]: 0.79 nM; Ki [4]: 0.34 nM; Ki [3]: 0.52 nM; Ki [5]: 10 nM
CC#Cc1ccc2c(c1)C(=O)N(C)Cc1c(C(=O)OCC)ncn1-2,6,–
C#Cc1ccc2c(c1)C(=O)N1CC[C@H]1c1c(-c3nc(C(C)C)no3)ncn1-2,18,–
CCCOc1ccc2[nH]c3cnc(OCCC)c(COC)c3c2c1,–,Ki [5]: > 1000 nM
CCN(CC)Cc1ncn2c1CN(C)C(=O)c1cc(Cl)ccc1-2,3.2,–
CCOC(=O)c1ncn2c1[C@@H]1CCCN1C(=O)c1cc(Br)ccc1-2,49,–
C#Cc1ccc2c(c1)C(=O)N1CCC[C@@H]1c1c(C(=O)OCC)ncn1-2,39,–
CCOC(=O)c1ncn2c1CN(C)C(=O)c1cc(N=[N+]=[N-])ccc1-2 [Ro-154513],–,Ki [3]: 0.3 nM
C#Cc1ccc2c(c1)C(=O)N(C)Cc1c(C(=O)OC(C)(C)C)ncn1-2,67.3,–
CC(C)N(Cc1ncn2c1CN(C)C(=O)c1cc(Cl)ccc1-2)C(C)C,3.2,–
CN1Cc2c(C(=O)OC(C)(C)C)ncn2-c2ccc([N+](=O)[O-])cc2C1=O,3.7,–
COc1ccc(-n2nc3c4cc(Cl)ccc4[nH]cc-3c2=O)cc1,–,Ki [2]: 0.2 nM; Ki [4]: 0.2 nM; Ki [3]: 0.32 nM; Ki [5]: 1.9 nM
C#Cc1ccc2c(c1)C(=O)N1CC[C@H]1c1c(C(=O)OCC)ncn1-2,57,–
C#Cc1ccc2c(c1)C(=O)N1CCC[C@H]1c1c(-c3nc(C(C)C)no3)ncn1-2,15,–
[N-]=[N+]=Nc1ccc2c(c1)C(c1ccccc1N=[N+]=[N-])=NCC(=O)N2,1.32,Ki [2]: 4620 nM; Ki [4]: 2160 nM; Ki [3]: 1640 nM; Ki [5]: > 1000 nM

SMILES,Ratio [1],also measured
CN1Cc2c(C(=O)OCC3CC3)ncn2-c2ccc(Cl)cc2C1=O,1.7,–
CN1C(=O)CN=C(c2ccccc2)c2cc(Cl)ccc21 [DIAZEPAM],–,Ki [5]: > 3000 nM
CCOC(=O)c1ncn2c1[C@@H]1CCCN1C(=O)c1cc(OC)ccc1-2,108,Ki [2]: 24.5 nM
CCCCCc1ncn2c1CN(C)C(=O)c1cc(Cl)ccc1-2,5.6,–
CN1C(=O)CN=C(c2ccccc2[N+](=O)[O-])c2cc([N+](=O)[O-])ccc21,0.06,Ki [2]: 0.76 nM; Ki [4]: 0.49 nM; Ki [3]: 7.7 nM; Ki [5]: > 10000 nM
C#Cc1ccc2c(c1)C(=O)N(C)Cc1c(C(=O)OCC)ncn1-2,58,–
C#Cc1ccc2c(c1)C(=O)N1CCC[C@H]1c1c(-c3nc(C)no3)ncn1-2,24,–
CCOC(=O)c1[nH]cc2nc3ccc(OCc4ccc5ccccc5c4)cc3c-2c1COC,–,Ki [2]: 293 nM; Ki [4]: 15.4 nM; Ki [3]: 323 nM; Ki [5]: > 1000 nM
CN1Cc2c(C(=O)OC(C)(C)C)ncn2-c2ccc(Br)cc2C1=O,24.3,–
CCOC(=O)c1ncn2c1CN(C)C(=O)c1cc(C#C[Si](C)(C)C)ccc1-2,24.2,–
CN1Cc2c(CCl)ncn2-c2ccc(Cl)cc2C1=O,> 10.5,–
CCCCC(=O)c1ncn2c1CN(C)C(=O)c1cc(Cl)ccc1-2,9.6,–
CCOCc1ncn2c1CN(C)C(=O)c1cc(Cl)ccc1-2,> 3.6,–
COCc1c(C(=O)OC(C)C)ncc2[nH]c3ccc(OCc4ccccc4)cc3c12 [ABECARNIL],–,Ki [5]: > 1000 nM
C#Cc1ccc2c(c1)C(=O)N1CCC[C@H]1c1c(-c3nc(CC)no3)ncn1-2,36,–
COc1ccc2c(c1)C(=O)N(C)Cc1c(C(=O)OC(C)(C)C)ncn1-2,23,–
CCOC(=O)c1ncn2c1[C@@H]1CCCN1C(=O)c1cc(C#C[Si](C)(C)C)ccc1-2,50,–
COC(=O)c1cc2c3cc(SC#N)ccc3nc-2c[nH]1,–,Ki [2]: 30 nM; Ki [4]: 3.41 nM; Ki [3]: 141 nM; Ki [5]: > 10000 nM

# — ChEMBL document CHEMBL1132940, “Pharmacophore/receptor models for GABA(A)/BzR subtypes (alpha1beta3gamma2, alpha5beta3gamma2, and alpha6beta3gamma2) via a comprehensive ligand-mapping approach” (J Med Chem, 2000)
